Laboratory results: the EternaBench riboswitch data

Test system: MS2 coat protein
Test: apparent Kd, MS2 coat protein; higher = weaker binding; RNA-MaP array; FMN 200 µM where present
Outline: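 The titrant was SNAP-549-labelled MS2 coat protein, run from 0.7 or 1.5 nM in doubling steps to 3 µM. It was applied to designs transcribed by stalled E. coli RNA polymerase on Illumina sequencing-chip clusters, without ligand first and then with constant ligand, in 100 mM Tris-HCl pH 7.5, 80 mM KCl, 4 mM MgCl2, BSA, DTT, yeast tRNA and Tween-20. The apparent Kd is the median of filtered per-cluster binding-curve fits, with green signal normalised to red-channel RNA signal and control-cluster median Fmax.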

[1] = designed as: OFF switch for flavin mononucleotide, no ligand
[2] = ligand present: flavin mononucleotide, designed as: OFF switch for flavin mononucleotide
[3] = designed as: ON switch for flavin mononucleotide, no ligand
[4] = ligand present: flavin mononucleotide, designed as: ON switch for flavin mononucleotide

Row | Sequence | apparent Kd [1] [nM] | apparent Kd [2] [nM] | apparent Kd [3] [nM] | apparent Kd [4] [nM]
1 | UAUAUAUAGUAAGGAUAUGUAAUUAUCUUAUAAACAGAAGGUACUGACAUGAGGAUCACCCAUGUUUUAGUGUGGGCAUGUAGA | 56.9 | 60.1 |  | 
2 | UGGUACUAGGGAGGAUAUGGGAAGAUACAUGAGGAUCACCCAUGUUUAAGAAUGCCGAGAGGCAUCUAGAAGGCCCUAGUACCU |  |  | 877 | 115
3 | CGAUAUAUGAAGGGCGAACGCGCACAUGAGGAUCACCCAUGUAGAAGGCGAUCCGCAACGCGGAUCGAGGAUAUAUAGUAUACG | 32.7 | 34 |  | 
4 | UUAAAUCAUGUAGGAUAUGCAUGGCGAAGCUACGCAGAAGGACAUGAGGAUCACCCAUGUUAAAGCUACCGUAUACGGUGGCAA | 131 | 174 |  | 
5 | AUGCGGUCAGGAUAUGCAUGGCGGGACUUGCGUCGUGGCGUGGAGAAGGGACAUGAGGAUCACCCAUGUGGAGU | 79 | 45.2 |  | 
6 | GUGAAGUAAGGAUAUAGUGGAAAAGAUAAGGUAUGAGAGUUCUAGAAGGUACAUGAGGAUCACCCAUGUUAGGG | 301 | 186 |  | 
7 | GUCAUGUUAGGAUAUCUGACAUGUGACUUCGGUCACUGUCCAGAGAAGGAACAUGAGGAUCACCCAUGUUGGAC | 55.6 | 63.9 |  | 
8 | AUAGUAUAGCAAGGAUAUCGAUUUAGUUUGUUACGAGAAGGUGCUUUAGUUUAUACCUCUUGUUUACAUGAGGAUCACCCAUGU | 23.1 | 20.6 |  | 
9 | ACAGCCGUCUAGAAGGGCGUAACUAAUUCCUACGUAGGAUAUGGACGGACAUGAGGAUCACCCAUGUUUGCAUUCCUCGUGGUA | 7.74 | 8.46 |  | 
10 | GUAUGGAGGGAGAAGGGCUAGGAGGUCCAGCUUAUGUGUGUUGCAACAUGAGGAUCACCCAUGUAGCAGGAUAUCCCUUGUACA | 44.4 | 242 |  | 
11 | UGCUAGGAUGGGUCUAAUGGACCUCAGGAUAUGCUUGUACAUGAGGAUCACCCAUGUAACAUUGUGCAGAAGGGAGGAUCCACG |  |  | 8.45 | 4.93
12 | UGGUACAUGGGAGGAUAUGGGUUGAUAACAUGAGGAUCACCCAUGUUAAAUUUUGCCGAAAGGCACUAGAAGGCCCAUGUACCU |  |  | 1130 | 142
13 | CUGGAUCACGCAGGAUAUUACAUGAGGAUCACCCAUGUCAGGACUGCAAUAUCGUCUCCUCGUUGUGAGAAGGGCGGAAUCAUU | 14.6 | 26.3 |  | 
14 | AGCGAGAUAGGCAAGGAUAUGCUGGGUUUCACAUGAGGAUCACCCAUGUCAUAGGUAAUGUCCGAGCAGAAGGUGCAUUCUCUUU |  |  | 171 | 21.7
15 | UUACCUCAUGAGAAGGACAUGAGGAUCACCCAUGUAGGAUAUCGUGGGACAGUGGAAUUGAAUCUUCGGAUUCAAUAACUCUAU |  |  | 327 | 26.1
16 | CUGAGGUGUCAAGGAUAUGCUACCGUUUCGGUAGCAGAAGGUGAUCACAUGAGGAUCACCCAUGUAUGCAUGCGUGAGCGUGCU |  |  | 39.5 | 55.4
17 | ACGAAACAUGAGGAUCACCCAUGUGAGGAUAUGUAAAUAGUAAACAAAUAAGAAAUAAACAGAAGGCACACAGG | 32.9 | 67 |  | 
18 | AUUUUAAAGGGAGGAUAUACAUGAGGAUCACCCAUGUAAACGUGAGGAUCACCCAUGUAAACAAUGUAGAAGGCCUAAAUCUAU | 86.1 | 73.6 |  | 
19 | CUUUUGUGAGGAUAUCAGUAUUAAAUAAAUAAAAUUACUACUGAGAAGGCACAUGAGGAUCACCCAUGUUCCUC | 33.4 | 201 |  | 
20 | GGGACACAUGAGGAUCACCCAUGUGAGGAUAUGUUAGUUUCGGCCAAAGCCGAAAUUAACAGAAGGCACAUACC | 36.7 | 49 |  | 
21 | ACAGCGGAGGCAGGAUAUCGCACAUGAGGAUCACCCAUGUGGUUAUUUACGGGUUGGUGGUCACGCGAGAAGGGCCAACCAUAA | 59 | 31.7 |  | 
22 | GGAUCGAUGUAGAAGGCUGUCCUAAAAUAGGACAGAGGAUAUACAUGAGGAUCACCCAUGUACUCCUUUAAAACGAUCCAAAUA | 5.44 | 7.59 |  | 
23 | CCCUGAGAUUGGUUAAUUGGCUGAUAGGAUAUCCUCGGACAUGAGGAUCACCCAUGUUAACUAUUGGAGAAGGGUCAGCGAAAG |  |  | 607 | 90.2
24 | UACCUGAGGCAAAGCUUUAGGUAUACAUGAGGAUCACCCAUGUAGGAUAUGGUAGGCUUUGCCUACCAGAAGGACAUGUUAAUU | 19.7 | 55.3 |  | 
25 | GCACAUUUGUAAGGAUAUACAACAUGAGGAUCACCCAUGUGAUUGAAUUUAGUAGAAGGUACAGAAAUGAGUAUCACUUUUGUA |  |  | 16.8 | 10.9
26 | GGAUCGAGUGUGAGGAUAUGCUGGUCCUUGGAUCAGCAGAAGGCACAUGAGGAUCACCCAUGUGUUCCCGGUCC | 48.9 | 577 |  | 
27 | UGAAAUCAUGUAGGAUAUGCAUGGCGAAGCUACGCAGAAGGACAUGAGGAUCACCCAUGUUCUAGCUACCGAGUUCGGUGGCAA | 21.3 | 127 |  | 
28 | AGGAUCUCAGUCAGGAUAUGUGUCUUCAAAGUACGGCAGAAGGGACAUGAGGAUCACCCAUGUUAGCCACCUUU | 26.6 | 69.1 |  | 

Row | Sequence | apparent Kd [1] [nM] | apparent Kd [2] [nM] | apparent Kd [3] [nM] | apparent Kd [4] [nM]
29 | UUCGCUAAGGUGUAGCGAGACAUGCAAGAAGGGUGAAGAACAUGAGGAUCACCCAUGUAGACGGUACAGGAUAUUGAUUGACGA |  |  | 128 | 89.3
30 | GUUUCUAUAAGUUAUAAUAAAUAGUCAGAAGGUGAUACUACGACAUGAGGAUCACCCAUGUUUUUCAAGGAUAUGAUGUUACUC |  |  | 373 | 50
31 | UGGUACAUCGGAGGAUAUCAUGUAUAUACAUGAGGAUCACCCAUGUCGUACGAGAGUACGGAGAUUGAGAAGGCCGAUGUACCU |  |  | 39.4 | 15.3
32 | GGUUGUCAUCGUCAUCCUUUCCGUACAUGAGGAUCACCCAUGUAGGAUAUGCUGCUCUCGGUGUGGCAGAAGGGCGUGUGUCUU | 17 | 18.7 |  | 
33 | GUCAGCUCGUCAGGAUAUACGUCACUGCUUCGGCAGUGUGGUAAGAUCACAUGAGGAUCACCCAUGUAGAAGGGACGAGCUGAC | 13.7 | 252 |  | 
34 | ACAUGAGGAUCACCCAUGUUAAACGAGGAUAUUUGACUGCACAUGAGGUUCACCCAUGUUCUGCCGAAGAAGGUGUAAAUAAUU |  |  | 39.2 | 31.2
35 | CAGCGAUAGCUGAAUGGUACAUGGGAGGAUAUGGGUUACAUGAGGAUCACCCAUGUUAAAUAAUACUAGAAGGCCCAUGUACCU |  |  | 16.5 | 4.55
36 | GAAUACCUAGGAUAUACAUGAGGAUCACCCAUGUCAGUAGACUCGGAAAAGUCUCUCAGUAGAAGGAGGACCAG | 35.2 | 79.3 |  | 
37 | ACGUUUAAUACAGGAUAUGUUCUUAUACUAUACAUUGCUUAUUACUUAAUUACAGAAGGGUAUAACAUGAGGAUCACCCAUGUA |  |  | 108 | 63.2
38 | UUUUAACAUGAGGAUCACCCAUGUGAGGAUAUCGAAAUUUAUAUUAAUAUUAUUUAUACGAGAAGGCACAUUUU | 63.2 | 73.4 |  | 
39 | GCAUGCAAGUAGAAGGACGGAUAUUUUGAAAACGUAGGAUAUACAGAAUCAUAUCCACAAGGUUACAUGAGGAUCACCCAUGUA | 8.19 | 8.08 |  | 
40 | ACAUGAGGAUCACCCAUGUAUUACAUGGUUAAGUUUAUUAACAGAAGGCGAAAUUACCACUUGAUCGAGGAUAUGUAUUCAAUU | 45 | 40.3 |  | 
41 | AGUCUGCUAGGAUAUACAUGAGGAUCACCCAUGUCUAUCAAUAGACUAUUAACCUGGUGUAGAAGGAGCUUGUA | 11.2 | 14.4 |  | 
42 | ACUUGUAAGCAGAAGGCAGUCAUUAUAUUAAUCAUGUAGACAUGAGGAUCACCCAUGUAGAGUACUGAGGAUAUGCAUCGAUAG | 11 | 7.34 |  | 
43 | GAGUGACACCAGAAGGGCCAGGAAAGAACCCUGGUAGGAUAUGGAGCGCCCUCGUAACGACCGACAUGAGGAUCACCCAUGUCC |  |  | 193 | 34.7
44 | UGUUGUAUUACAGGAUAUCUAUUAGUUUUAUAUAGAGAAGGGUAUUCACAUGAGGAUCACCCAUGUAUAUACGAGGAAGUUGUG |  |  | 43.4 | 45.5
45 | GGAUGACAAAGUCAUCCUUAACGAACAUGAGGAUCACCCAUGUAGGAUAUGCUACUCAAAGAGUAGCAGAAGGACAUGUGCCUU | 35 | 242 |  | 
46 | AGAAACUACGAGAAGGACAUGUGGUCCUUCAGUAACAUGAGGAUCACCCAUGUAGGAUAUCGUAGUUUCAGGAUCGUGAGAUCA | 150 | 19.1 |  | 
47 | UGUCCAUAGCAGAAGGCAUGUCAAAAGACAUGAGGAUCACCCAUGUAAGCAUGAGGAUAUGCUAUGGACUAAGAGCGAAAGCUC | 9.14 | 5.78 |  | 
48 | GGCGGUUUGGCAGGAUAUCGGAAACAGACCAAACGAGAAGGGCCUACAUGGCAAUGCGAAAGCAGACAUGAGGAUCACCCAUGU |  |  | 84.9 | 72.2
49 | CGUAACUGCAUAGGAUAUUGAUACAUGAGGAUCACCCAUGUUUUUCGGAUUAGAUAUAUACUAAGCAAGAAGGAUGGAGUUACG |  |  | 7.83 | 5.26
50 | AAAAAACAUGAGGAUCACCCAUGUCUUCGGACGUGAGGAUAUGUACAGACUUCGGUCUGUACAGAAGGCACGUCAA |  |  | 31.3 | 19.2
51 | GUCAGCUCGUGAGGAUAUUCAACACUGCUUCGGCAGUGUAUUAAGAUCACAUGAGGAUCACCCAUGUAGAAGGCACGAGCUGAU | 5.79 | 10.8 |  | 
52 | GUGCACAUUCGAGGAUAUCGGAGAGGAGUCCUUCGAGAAGGCGAUUCGUGCCGUGUUAUUCUGGACAUGAGGAUCACCCAUGUG |  |  | 106 | 35.7
53 | GGAUGACAAAGUCAUCCAUAACGAACAUGAGGAUCACCCAUGUAGGAUAUGCUUCUCAAAGAGAAGCAGAAGGACAUGUGCCUU | 36.7 | 258 |  | 
54 | UGUCGGAGCAGAGGAUAUCACAUGAGGAUCACCCAUGUAUGAACCAAUAGCUGGAAACAGCAAUGUAAGAAGGCUGCUCCGACA | 5.64 | 9.62 |  | 
55 | UGCAUGGUAGGAUAUACGGAGCAUUAGGGUUUGUUGUGUGGACAUGAGGAUCACCCAUGUAGAAGGGCCGUGCU | 42.8 | 65.2 |  | 
